Data published in ChEMBL document CHEMBL1142655, “Cytotoxicity of cis-platinum(II) conjugate models. The effect of chelating arms and leaving groups on cytotoxicity: a quantitative structure-activity relationship approach” (J Med Chem, 2005).

Legend:
[1] = test system: A2780; experiment: Inhibitory concentration against human A2780 ovarian adenocarcinoma cell line; assay type: functional, cell-based
Summary of the method: (§1)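 Cells kept in RPMI1640 with 10% fetal calf serum, 2 mM L-glutamine and 1% antibiotics at 37 °C, 5% CO2. Cp8 subline was derived by chronic cisplatin exposure. 1 × 10^3 cells/well grew 24 h, then were exposed to 0-500 µM final for 120 h (DMSO ≤0.1% final). MTT was read after 3 h, A570. Run three times in quadruplicate. IC50 from nonlinear regression; mean ± SE.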

[2] = test system: A2780; experiment: Inhibitory concentration against cisplatin-resistant A2780 human ovarian adenocarcinoma cell line; assay type: functional, cell-based; summary of the method: as §1

| IC50 [1] [µM] | IC50 [2] [µM] | Substance |
| --- | --- | --- |
| 7.66 | 123 | CARBOPLATIN |
| 1.37 | 45 | CISPLATIN |
| 5.55 | 118 | DICHLORO(ETHYLENEDIAMINE) PLATINUM (II) |
| 0.48 | 6.62 | OXALIPLATIN |
